PMC7787347 (Journal of medicinal chemistry, 2018)
Entries after “also recorded” stand apart in the source; their conditions may differ.

How the values were obtained:
β-catenin = settings: in words; cited from earlier work
BCL9 HD2 domain = settings: in words; cited from earlier work
MDA-MB-231 = settings: read-out: MTs IC50 ± SD MDA-MB-231; Wnt/β-catenin hyperactive, 72 h; cited from earlier work
HCT116 = settings: read-out: MTs IC50 ± SD HCT116; Wnt/β-catenin hyperactive, 72 h; cited from earlier work
MDA-MB-231 cells = settings: cited from earlier work
A549 = settings: read-out: MTs IC50 ± SD normal Wnt A549, 72 h; cited from earlier work
SW480 = settings: read-out: MTs IC50 ± SD SW480; Wnt/β-catenin hyperactive, 72 h; cited from earlier work
[1] = tested on: Axin2, LEF1, cyclin D1 mRNA in SW480 cells; experiment: qPCR of Wnt target gene mRNA expression; type: cell-based, human; settings: 24 h, in words
[2] = tested on: cyclin D1, c-myc, active β-catenin (ABC), total β-catenin in SW480 cells; experiment: Western blot of protein expression; type: cell-based; settings: 24 h, in words
β-catenin/BCL9 PPI = target: T1, β-catenin/BCL9 PPI (Homo sapiens, UniProt P35222); experiment: AlphaScreen competitive inhibition assay, β-catenin/BCL9 PPI; type: binding; settings: in words
T1 sequence (P35222 1-781): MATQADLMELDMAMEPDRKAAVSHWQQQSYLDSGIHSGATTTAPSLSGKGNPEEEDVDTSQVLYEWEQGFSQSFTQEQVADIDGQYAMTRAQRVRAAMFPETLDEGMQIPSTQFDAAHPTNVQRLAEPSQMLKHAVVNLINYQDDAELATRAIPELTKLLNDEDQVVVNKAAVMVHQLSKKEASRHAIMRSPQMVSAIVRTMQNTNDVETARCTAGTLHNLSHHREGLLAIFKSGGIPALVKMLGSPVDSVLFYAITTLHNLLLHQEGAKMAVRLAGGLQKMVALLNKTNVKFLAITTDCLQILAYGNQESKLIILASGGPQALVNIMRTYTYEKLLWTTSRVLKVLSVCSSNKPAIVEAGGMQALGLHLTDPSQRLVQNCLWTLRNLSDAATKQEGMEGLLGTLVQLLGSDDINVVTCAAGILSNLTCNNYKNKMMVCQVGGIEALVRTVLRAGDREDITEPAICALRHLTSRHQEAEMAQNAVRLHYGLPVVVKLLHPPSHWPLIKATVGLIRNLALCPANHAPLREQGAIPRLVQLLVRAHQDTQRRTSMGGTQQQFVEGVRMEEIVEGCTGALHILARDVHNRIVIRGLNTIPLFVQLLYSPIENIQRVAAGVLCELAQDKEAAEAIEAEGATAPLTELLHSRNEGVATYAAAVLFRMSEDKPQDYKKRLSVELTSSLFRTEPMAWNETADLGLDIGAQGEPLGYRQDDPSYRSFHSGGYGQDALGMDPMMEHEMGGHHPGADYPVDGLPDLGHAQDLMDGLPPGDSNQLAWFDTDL

β-catenin/E-cadherin PPI = target: T2, β-catenin/E-cadherin PPI (Homo sapiens, UniProt P35222); experiment: AlphaScreen selectivity assay, β-catenin/E-cadherin PPI; type: binding; settings: for selectivity of BCL9/cadherin: ratio of Ki β-catenin/E-cadherin over Ki β-catenin/BCL9
T2 sequence (P35222 1-781): T1 sequence (P35222 1-781)

[3] = tested on: β-catenin/BCL9 PPI in HCT116 cells; experiment: Co-IP in whole cells; type: cell-based; settings: 24 h, in words
SW480 cells = experiment: LDH release cytotoxicity assay; type: cell-based; settings: 4 h incubation, in words
Summary of the method: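 SW480 cells were seeded at 2 × 10^4 cells/well, held overnight at 37 °C, then exposed to various concentrations of test compound for 4 h. The culture supernatant was reacted with the commercial LDH kit reagents and read at 490 nm. Percent cytotoxicity was calculated from experimental, background and maximum LDH release. Run in triplicate.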

HCT116 cells = experiment: Cell-bound; type: in vitro ADME; settings: 5 mL DMEM with 10% FBS
[4] = tested on: full-length β-catenin/full-length BCL9 PPI in HCT116 cell lysates; experiment: Co-IP in cell lysates; type: cell-based; settings: 4 h incubation with HCT116 cell lysates, in words
[5] = tested on: FOPFlash luciferase reporter (three mutant Tcf4 binding sites) in β-catenin activated HEK293 cells; experiment: FOPFlash luciferase reporter assay; type: cell-based; settings: in words; for effect on FOPFlash luciferase reporter activity: β-catenin activated HEK293 cells
BCL9 (Homo sapiens) = BCL9 (Homo sapiens) (UniProt O00512); settings: cited from earlier work
Chain of BCL9 (Homo sapiens) (O00512 whole entry): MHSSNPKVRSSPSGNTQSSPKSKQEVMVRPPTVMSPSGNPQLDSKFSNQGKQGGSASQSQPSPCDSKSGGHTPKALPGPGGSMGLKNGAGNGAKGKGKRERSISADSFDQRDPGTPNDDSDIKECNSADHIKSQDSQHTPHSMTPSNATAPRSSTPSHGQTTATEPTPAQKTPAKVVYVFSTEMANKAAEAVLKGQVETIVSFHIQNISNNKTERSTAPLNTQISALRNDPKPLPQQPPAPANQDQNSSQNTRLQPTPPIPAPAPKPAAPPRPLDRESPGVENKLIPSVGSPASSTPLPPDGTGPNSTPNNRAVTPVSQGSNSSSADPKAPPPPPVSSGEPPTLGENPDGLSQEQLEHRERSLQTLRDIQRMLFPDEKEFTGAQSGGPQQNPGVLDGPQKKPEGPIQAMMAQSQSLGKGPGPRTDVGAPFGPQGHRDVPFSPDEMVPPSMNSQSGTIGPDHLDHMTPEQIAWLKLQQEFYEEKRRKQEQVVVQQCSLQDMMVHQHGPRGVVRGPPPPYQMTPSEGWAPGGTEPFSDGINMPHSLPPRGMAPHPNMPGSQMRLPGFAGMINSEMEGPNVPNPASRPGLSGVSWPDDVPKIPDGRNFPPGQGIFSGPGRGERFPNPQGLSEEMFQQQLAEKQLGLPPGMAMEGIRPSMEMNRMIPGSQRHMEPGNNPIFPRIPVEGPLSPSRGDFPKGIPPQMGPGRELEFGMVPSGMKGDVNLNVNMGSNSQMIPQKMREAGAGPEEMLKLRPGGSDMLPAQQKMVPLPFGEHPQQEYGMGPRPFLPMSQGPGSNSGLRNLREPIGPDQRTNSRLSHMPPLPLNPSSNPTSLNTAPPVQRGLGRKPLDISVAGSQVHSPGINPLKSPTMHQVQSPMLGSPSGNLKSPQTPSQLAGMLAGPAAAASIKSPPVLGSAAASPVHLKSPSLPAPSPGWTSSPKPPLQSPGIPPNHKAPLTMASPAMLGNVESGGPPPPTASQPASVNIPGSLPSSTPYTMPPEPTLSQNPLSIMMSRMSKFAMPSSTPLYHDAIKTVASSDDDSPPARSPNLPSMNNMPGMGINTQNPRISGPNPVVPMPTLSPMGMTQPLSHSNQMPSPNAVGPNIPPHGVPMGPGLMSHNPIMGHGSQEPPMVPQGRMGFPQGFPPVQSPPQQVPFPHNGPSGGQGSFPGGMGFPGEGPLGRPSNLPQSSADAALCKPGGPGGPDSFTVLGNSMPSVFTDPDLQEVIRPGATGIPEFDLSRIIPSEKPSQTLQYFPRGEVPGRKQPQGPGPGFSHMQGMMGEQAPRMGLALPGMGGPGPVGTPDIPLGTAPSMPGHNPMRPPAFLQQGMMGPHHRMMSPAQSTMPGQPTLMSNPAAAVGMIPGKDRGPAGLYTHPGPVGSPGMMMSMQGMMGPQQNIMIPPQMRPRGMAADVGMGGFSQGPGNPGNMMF

Row | Compound | mRNA expression of Wnt target genes Axin2, cyclin D1 and LEF1 [1] | mRNA expression of house-keeper gene HPRT [1] | level of E-cadherin-bound β-catenin (total β-catenin) [2] | level of the active form of β-catenin (ABC) [2] | protein expression levels of cyclin D1 and c-myc [2] | AlphaScreen biochemical inhibitory activity compared with 1 (β-catenin/BCL9 PPI) | Ki (β-catenin/E-cadherin PPI) [µM] | selectivity of BCL9/cadherin (β-catenin/E-cadherin PPI) [fold] | effect on FOPFlash luciferase reporter activity [5] | also measured
1 | Cl.Cl.O=C(Nc1ccc(O[C@H]2CCNC2)c(-c2ccc(F)cc2)c1)c1ccc(O[C@H]2CCNC2)c(-c2ccc(F)c(F)c2)c1 [Compound 1] | – | – | – | – | – | – | – | – | – | binding with β-catenin in ITC (β-catenin): bind with β-catenin; binding with BCL9 HD2 domain in ITC (BCL9 HD2 domain): not the BCL9 HD2 domain; IC50 (MDA-MB-231): 2.3 ± 0.25 µM; IC50 (HCT116): 3.1 ± 0.83 µM; cell-bound concentration at 4 °C (MDA-MB-231 cells; 6 h incubation at 4 °C, 5 mL DMEM with 10% FBS): 1 nmol/million MDA-MB-231 cells; cell-bound concentration at 37 °C (MDA-MB-231 cells; 6 h incubation, 5 mL DMEM with 10% FBS, input concentration 2 μM): 6.7 nmol/million MDA-MB-231 cells; amount bound with the cell membrane by the nonspecific manner (MDA-MB-231 cells; MDA-MB-231 cells): 15%; IC50 (A549): 8.8 ± 0.62 µM; IC50 (SW480): 3.5 ± 0.32 µM
2 | Cl.Cl.O=C(Nc1ccc(O[C@H]2CCNC2)c(-c2ccc(F)cc2)c1)c1ccc(O[C@H]2CCNC2)c(-c2ccc3ccsc3c2)c1 [Compound 3, 3-(Benzo[b]thiophen-6-yl)-N-(4′-fluoro-6-(((S)-pyrrolidin-3-yl)-oxy)-[1,1′-biphenyl]-3-yl)-4-(((S)-pyrrolidin-3-yl)oxy)benzamide Dihydrochloride] | dose-dependently inhibited | did not inhibit | no effect | inhibit the level of the active form of β-catenin (ABC) | significantly decreased | – | – | – | – | –
3 | Cl.Cl.O=C(Nc1ccc(O[C@H]2CCNC2)c(-c2cccc(-c3nn[nH]n3)c2)c1)c1ccc(O[C@H]2CCNC2)c(-c2ccc(F)c(F)c2)c1 [Compound 27, 3′,4′-Difluoro-6-((S)-pyrrolidin-3-yloxy)-N-(6-((S)-pyrrolidin-3-yloxy)-3′-(2H-tetrazol-5-yl)-[1,1′-biphenyl]-3-yl)-[1,1′-biphenyl]-3-carboxamide Dihydrochloride] | – | – | – | – | – | comparable with that of 1 | – | – | – | –
4 | Cl.Cl.O=C(Nc1ccc(O[C@@H]2CCNC2)c(-c2cccc(-c3nn[nH]n3)c2)c1)c1ccc(O[C@H]2CCNC2)c(-c2ccc(F)c(F)c2)c1 [Compound 29, 3′,4′-Difluoro-6-(((S)-pyrrolidin-3-yl)oxy)-N-(6-(((R)-pyrrolidin-3-yl)oxy)-3′-(2H-tetrazol-5-yl)-[1,1′-biphenyl]-3-yl)-[1,1′-biphenyl]-3-carboxamide Dihydrochloride] | dose-dependently inhibited | did not inhibit | no effect | inhibit the level of the active form of β-catenin (ABC) | significantly decreased | – | > 915 | >1900 | specific for the Wnt/β-catenin signaling pathway | disruption of β-catenin/BCL9 PPI in cells [3]: inhibited the β-catenin/BCL9 PPI in a dose-dependent manner; cytotoxicity in LDH release assay (SW480 cells): did not exhibit cytotoxicity; also recorded: did not show cytotoxicity; cell-bound concentration at 4 °C (HCT116 cells; 6 h incubation at 4 °C): 5.1 nmol/million HCT116 cells; cell-bound concentration at 37 °C (HCT116 cells; 6 h incubation, input concentration 50 μM): 6.6 nmol/million HCT116 cells; disruption of full-length β-catenin/full-length BCL9 PPI [4]: dose-dependently disrupt; effect on FOPFlash luciferase reporter activity up to 200 μM ([5]; up to the concentration of 200 μM): no effect
5 | Cl.Cl.O=C(Nc1ccc(O[C@@H]2CCNC2)c(-c2cccc(-c3nn[nH]n3)c2)c1)c1ccc(O[C@H]2CCNC2)c(-c2ccc3ccsc3c2)c1 [Compound 30, (R)-3-((5-(3-(Benzo[b]thiophen-6-yl)-4-(((S)-pyrrolidin-1-ium-3-yl)oxy)benzamido)-3′-(2H-tetrazol-5-yl)-[1,1′-biphenyl]-2-yl)oxy)-pyrrolidin-1-ium Chloride] | – | – | – | – | – | comparable with that of 1 | > 915 | >570 | specific for the Wnt/β-catenin signaling pathway | –
6 | β-catenin (from UniProt P35222) | – | – | – | – | – | – | – | – | – | Kd (BCL9 (Homo sapiens)): 0.47 µM
